This is an account of results in ChEMBL document CHEMBL5705892, “MK-2206, an allosteric Akt inhibitor, enhances antitumor efficacy by standard chemotherapeutic agents or molecular targeted drugs in vitro and in vivo” (Mol Cancer Ther, 2010).

Calls of active or inactive are those of the source. The rule behind the calls is not given here.

Broadly, the IC50 is the midpoint of a concentration-inhibition curve.

In data set [1] the test system is A2780. Put plainly: Induction of apoptosis in carboplatin pretreated human A2780 cells assessed as increase in caspase-3/7 activity measured after 24 hrs by caspase-glo 3/7 assay. The data set is classed as functional, cell-based. Conditions: dose 0.0625-1 µM.
In data set [2] the test system is SK-OV-3. Put plainly: Antiproliferative activity against human SK-OV-3 cells assessed as reduction in cell proliferation measured after 72 hrs by celltiter-glo assay. It counts as functional, cell-based. The settings on record: SK-OV-3, 72 h. The gist of the method:
(§1)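 Cells in RPMI 1640 with 10% heat-inactivated FBS at 37°C and 5% CO₂ were seeded at 2 to 3 × 10³ per well. […] Growth was read as cellular ATP by CellTiter-Glo.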
Background: In ATP-based viability assays light output follows the ATP content of the culture.

The test system of data set [3] is NCI-H292. Put plainly: Antitumor activity against human NCI-H292 cells xenografted in CD-1 mouse assessed as tumor growth suppression at 360 mg/kg, po administered once a week for 2 weeks starting 2 hrs post-erlotinib treatment and measured twice a week during compound dosing by caliper method. The data set is classed as functional, organism-based. The gist of the method:
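Female CD1-nude mice carried s.c. NCI-H292 cells in Matrigel/PBS and were randomized at 0.2 cm³, n = 5. […] MK-2206 (30% Captisol) was given 2 h later at 120 mg/kg po on days 0, 2, 4, 7, 9, 11, or at 360 mg/kg on days 0 and 7. Control received vehicle. Caliper volume twice weekly.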
(In general: In xenograft studies the graft and the host belong to different species.)

The subject of data set [4] is HCC70. Put plainly: Synergistic antiproliferative activity against human HCC70 cells assessed as combination index at ED90 measured after 96 hrs in presence of lapatinib by celltiter-glo assay. The data set is classed as functional.
For data set [5], the target named is RAC-alpha serine/threonine-protein kinase (Homo sapiens) (UniProt P31749). Put plainly: Inhibition of AKT in human A-431 cells assessed as reduction in GSK3alpha/beta phosphorylation at S21/S9 residues at 5 umol/L measured after 5 hrs in presence of erlotinib by Western blot analysis. The data set is classed as cell-based. Conditions: dose 5.0 µmol/L. In short, it runs like this:
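Cells were lysed in Tris-HCl pH 7.5, 150 mM NaCl, 1% Triton X-100 with protease and phosphatase inhibitors. Lysates were run on SDS-PAGE, transferred to nitrocellulose and probed with phospho-specific antibodies.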

Data set [6] can be described thus: Toxicity in human PC-3 cells xenografted CD1 nude mouse assessed as body weight loss at 120 mg/kg, po administered 3 times per week for 2 weeks starting 24 hrs post docetaxel treatment and measured during compound dosing relative to control. It counts as organism-based. The settings on record: in vivo, 336 h. In short, it runs like this: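 Male CD1-nude mice with s.c. PC-3 tumours (50% Matrigel/50% PBS, left flank), randomized at mean 0.2 cm³, n=5/group, treated from 25 d post-implant. Body weight monitored versus vehicle-only controls.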

Data set [7] deals with SK-OV-3. Put plainly: Synergistic antiproliferative activity against human SK-OV-3 cells assessed as combination index at ED75 measured after 72 hrs in presence of lapatinib by celltiter-glo assay. The data set is classed as functional.
In data set [8] the test system is HCC70. Put plainly: Induction of apoptosis in human HCC70 cells assessed as increase in caspase-3/7 activity at 3 umol/L measured after 48 hrs in presence of lapatinib by caspase-glo 3/7 assay relative to control. It counts as functional. Conditions: dose 3 µmol/L. In short, it runs like this:
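HCC70 cells were grown in RPMI 1640 with 10% heat-inactivated FBS at 37°C in 5% CO₂. They were exposed for 48 h to MK-2206 (0, 0.03, 0.3, 3 µmol/L), with or without lapatinib (0, 1, 3, 5, 10 µmol/L). Caspase-3/7 activity was read by Caspase-Glo 3/7 luminescence and expressed as fold induction over the DMSO vehicle control. The experiment was run twice, and representative data were reported.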

Data set [9] concerns SK-BR-3. Put plainly: Synergistic antiproliferative activity against human SK-BR-3 cells assessed as combination index at ED75 measured after 72 hrs in presence of docetaxel by celltiter-glo assay. The data set is classed as functional.
The test system of data set [10] is BT-474. Put plainly: Synergistic antiproliferative activity against human BT-474 cells assessed as combination index at ED90 measured after 72 hrs in presence of docetaxel by celltiter-glo assay. The data set is classed as functional. In short, it runs like this:
(§2)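 Cells grown in RPMI 1640 with 10% heat-inactivated FBS at 37°C, 5% CO₂. Seeded at 2 to 3 × 10³ per well; drugs added 24 h later. […] Viability read as cellular ATP by CellTiter-Glo. CI calculated by Chou–Talalay from median-effect plots at ED50, ED75 and ED90.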

Data set [11] has as its system MDA-MB-468. Put plainly: Synergistic antiproliferative activity against human MDA-MB-468 cells assessed as combination index at ED50 measured after 72 hrs in presence of docetaxel by celltiter-glo assay. It counts as functional. The gist of the method: as §2
A short description of data set [12]: Toxicity in human NCI-H292 cells xenografted CD-1 mouse assessed as weight loss at 360 mg/kg, po administered once a week for 2 weeks starting 2 hrs post-erlotinib treatment and measured on day 16. The data set is classed as organism-based. The settings on record: in vivo, 384 h, time 16 day. In short, it runs like this:
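Female CD1-nude mice bearing s.c. NCI-H292 tumours (cells in 50% Matrigel/50% PBS, left flank), randomized at mean 0.2 cm³, n=5/group. Body weight monitored; treatment period ended day 16.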

The subject of data set [13] is SK-BR-3. Put plainly: Synergistic antiproliferative activity against human SK-BR-3 cells assessed as combination index at ED75 treated 24 hrs prior to lapatinib and measured after 72 hrs by celltiter-glo assay. The settings on record: time 96 hrs. It counts as functional.
Data set [14] relates to A2780. Put plainly: Cell cycle arrest in human A2780 cells assessed as increase in accumulation of cells at sub-G1 phase measured after 72 hrs in presence of gemcitabine by propidium iodide staining based flow cytometry. It counts as functional. Background: A flow cytometer gives signals particle by particle.
The subject of data set [15] is NCI-H441. Put plainly: Synergistic antiproliferative activity against human NCI-H441 cells assessed as combination index at ED25 to ED90 measured after 72 hrs in presence of carboplatin by celltiter-glo assay. The data set is classed as functional.
Data set [16] has as its system NCI-H1993. Put plainly: Synergistic antiproliferative activity against human NCI-H1993 cells assessed as combination index at ED25 to ED90 measured after 72 hrs in presence of carboplatin by celltiter-glo assay. It counts as functional.
The subject of data set [17] is HCC827. Put plainly: Antiproliferative activity against human HCC827 cells assessed as reduction in cell proliferation measured after 72 hrs by celltiter-glo assay. It counts as functional, cell-based. The settings on record: HCC827, 72 h. In short, it runs like this:
as §1

Data set [18] has as its system NCI-H1299. Put plainly: Synergistic antiproliferative activity against human NCI-H1299 cells assessed as combination index at ED50 measured after 72 hrs in presence of erlotinib by celltiter-glo assay. It counts as functional.
In data set [19] the test system is HCC1954. Put plainly: Synergistic antiproliferative activity against lapatinib pretreated human HCC1954 cells assessed as combination index at ED90 measured after 72 hrs by celltiter-glo assay. The data set is classed as functional.
The test system of data set [20] is SK-BR-3. Put plainly: Synergistic antiproliferative activity against human SK-BR-3 cells assessed as combination index at ED50 measured after 72 hrs in presence of docetaxel by celltiter-glo assay. It counts as functional.
The test system of data set [21] is SK-OV-3. Put plainly: Antitumor activity against human SK-OV-3 cells xenografted in CB17/icr SCID mouse assessed as tumor growth inhibition at 60 to 120 mg/kg, po administered 3 times per week for 2 weeks and measured twice a week during compound dosing by caliper method. It counts as functional, organism-based. Conditions: dose 60-120 mg/kg. The gist of the method: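 SK-OV-3 cells were implanted s.c. into female C.B-17/ICR-scid mice, which were randomized at 0.13 cm³, n = 5. Lapatinib (water) was given at 100 mg/kg po on days 0–4 and 7–11. MK-2206 (30% Captisol) was given at 60 or 120 mg/kg po on days 0, 2, 4, 7, 9, 11. Tumor volume by calipers twice weekly.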

RAC-alpha serine/threonine-protein kinase (Homo sapiens), sequence (P31749 whole entry): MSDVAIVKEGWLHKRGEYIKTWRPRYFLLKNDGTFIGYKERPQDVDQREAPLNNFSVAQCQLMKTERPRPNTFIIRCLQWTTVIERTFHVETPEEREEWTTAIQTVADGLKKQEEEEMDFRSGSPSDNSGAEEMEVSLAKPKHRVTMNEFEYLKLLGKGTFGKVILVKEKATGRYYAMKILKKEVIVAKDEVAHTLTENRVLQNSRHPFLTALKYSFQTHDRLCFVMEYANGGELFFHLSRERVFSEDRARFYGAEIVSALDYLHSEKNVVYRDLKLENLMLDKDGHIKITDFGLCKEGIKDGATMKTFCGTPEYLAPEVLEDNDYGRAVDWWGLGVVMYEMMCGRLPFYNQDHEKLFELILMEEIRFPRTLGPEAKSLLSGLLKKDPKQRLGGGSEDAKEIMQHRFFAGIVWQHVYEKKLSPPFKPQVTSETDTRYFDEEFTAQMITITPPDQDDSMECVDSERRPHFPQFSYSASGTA

For the compound `Cl.NC1(c2ccc(-c3nc4ccn5c(=O)[nH]nc5c4cc3-c3ccccc3)cc2)CCC1`, the Activity entry in [1] is “Dose-Dependent Effect”; in data set [6], 9%; in data set [12], “Non-Toxic”; in data set [14] it was “Dose-Dependent Effect”. Also, the IC50 in [2] stood at 5.1 µM; in data set [17], 4.3 µM. The result in data set [3] was Active. Moreover, the CI90 was 0.18 in [4], 0.7 in [10] and 0.18 in data set [19]. Moreover, the inhibition result in [5] is “Active”. Also, the CI75 in data set [7] stood at 0.13; in data set [9], 0.7; in data set [13], 0.18. In addition, the “fold change (FC)” value in data set [8] was 7. The CI50 in data set [11] worked out at 0.9; in data set [18] it was 0.28; in data set [20], 0.8. Also, the figures for the CI in data set [15] and in data set [16] were 0.46 and 0.44, respectively. Further, in data set [21], the TGI entry is “Active”.
